Laboratory results as given in ChEMBL document CHEMBL1151922, “Structure-activity relationships of 3,5-disubstituted benzamides as glucokinase activators with potent in vivo efficacy” (Bioorg Med Chem, 2009).
The source made the active and inactive calls. The rule behind the calls is not given here.

Experiments:
[1] = Octanol-water distribution coefficient, log D at pH 7.4 by HPLC-MS analysis
Hexokinase-4 [2] = biological target: T1, Hexokinase-4 (Homo sapiens, UniProt P35557); assay: Activation of flag-tagged human recombinant liver glucokinase expressed in Escherichia coli by glucose-6-phosphate dehydrogenase coupled continuous spectrophotometric assay in presence of 10 mM glucose
T1 sequence (P35557 whole entry): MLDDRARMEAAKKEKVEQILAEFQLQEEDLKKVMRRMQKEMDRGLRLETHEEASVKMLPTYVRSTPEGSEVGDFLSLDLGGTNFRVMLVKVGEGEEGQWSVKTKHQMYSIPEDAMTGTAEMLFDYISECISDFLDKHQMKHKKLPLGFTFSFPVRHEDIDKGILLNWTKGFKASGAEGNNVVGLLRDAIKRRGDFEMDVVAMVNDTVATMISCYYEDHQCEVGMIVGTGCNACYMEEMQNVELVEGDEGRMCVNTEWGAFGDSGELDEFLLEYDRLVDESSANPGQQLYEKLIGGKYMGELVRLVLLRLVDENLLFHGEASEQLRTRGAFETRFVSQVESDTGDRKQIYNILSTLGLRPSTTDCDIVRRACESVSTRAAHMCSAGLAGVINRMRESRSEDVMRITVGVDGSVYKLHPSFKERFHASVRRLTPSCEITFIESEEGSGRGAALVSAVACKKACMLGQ

Hexokinase-4 [3] = biological target: T1, Hexokinase-4; assay: Activation of flag-tagged human recombinant liver glucokinase expressed in Escherichia coli by glucose-6-phosphate dehydrogenase coupled continuous spectrophotometric assay in presence of 2.5 mM glucose
[4] = Solubility in water at pH 7.4 by HPLC-UV method
Mus musculus [5] = assay: Glucose lowering effect in normal-fed ICR mouse assessed as decrease in blood glucose AUC level at 3 mg/kg, po; assay type: functional, organism-based; set-up: dose 3 mg/kg
Summary of the method: (§1)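 Male ICR mice aged ten to eleven weeks, fed ad libitum, given a single oral dose suspended in 0.5% methylcellulose; vehicle alone served as control. Blood glucose was measured immediately before dosing and at 0.5, 1, 1.5, 2, 3 and 4 h afterwards.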

Mus musculus [6] = assay: Glucose lowering effect in normal-fed ICR mouse assessed as decrease in blood glucose AUC level at 10 mg/kg, po; assay type: functional, organism-based; set-up: dose 10 mg/kg; summary of the method: as §1

SMILES	logD [1]	EC50 (Hexokinase-4 [2]) [nM]	EC50 (Hexokinase-4 [3]) [nM]	solubility [4] [µg/mL]	Activity (Mus musculus [5])	Activity (Mus musculus [6])
CC(CCO)Oc1cc(Oc2ccc(S(C)(=O)=O)cc2)cc(C(=O)Nc2nccs2)c1 (racemic)	3.4	60	150	–	–	–
CS(=O)(=O)c1ccc(Oc2cc(O[C@H]3CCC[C@H]3O)cc(C(=O)Nc3nccs3)c2)cc1	–	110	260	–	–	–
CS(=O)(=O)c1ccc(Oc2cc(OC(CO)C(F)(F)F)cc(C(=O)Nc3nccs3)c2)cc1 (racemic)	> 4	240	790	–	–	–
CN1CCC(Oc2cc(Oc3ccc(S(C)(=O)=O)cc3)cc(C(=O)Nc3nccs3)c2)C1 (racemic)	–	7300	24000	–	–	–
CS(=O)(=O)c1ccc(Oc2cc(O[C@H]3CCC[C@@H]3O)cc(C(=O)Nc3nccs3)c2)cc1 (stereo in doubt; 6j)	–	90	160	–	–	–
CS(=O)(=O)c1ccc(Oc2cc(O[C@H]3CCC[C@@H]3O)cc(C(=O)Nc3nccs3)c2)cc1 (stereo in doubt)	–	170	280	–	–	–
CS(=O)(=O)c1ccc(Oc2cc(O[C@H]3CCC[C@H]3O)cc(C(=O)Nc3nccs3)c2)cc1 (racemic)	3.4	120	460	–	–	–
Cn1cnnc1Sc1ccc(N)c(C(=O)Nc2nccs2)c1	–	140	420	–	–	–
CC(CO)Cc1cc(Oc2ccc(S(C)(=O)=O)cc2)cc(C(=O)Nc2nccs2)c1 (racemic)	3.4	250	750	–	–	–

Continued, in another order:

logD [1]	EC50 (Hexokinase-4 [2]) [nM]	EC50 (Hexokinase-4 [3]) [nM]	solubility [4] [µg/mL]	SMILES	Activity (Mus musculus [5])	Activity (Mus musculus [6])
> 5	–	–	< 0.1	Cc1csc(NC(=O)c2cc(Oc3ccc(S(C)(=O)=O)cc3)cc(OC(C)C)c2)n1	inactive	inactive
–	7400	30000	–	Cc1csc(NC(=O)c2cc(Oc3ccc(S(C)(=O)=O)cc3)cc(OC(C)C(=O)O)c2)n1 (racemic)	–	–
–	2600	12000	–	CC(CN(C)C)Oc1cc(Oc2ccc(S(C)(=O)=O)cc2)cc(C(=O)Nc2nccs2)c1 (racemic)	–	–
2.4	200	780	–	CS(=O)(=O)c1ccc(Oc2cc(OCCO)cc(C(=O)Nc3nccs3)c2)cc1	–	–
1.1	210	1500	–	CC(CN)Oc1cc(Oc2ccc(S(C)(=O)=O)cc2)cc(C(=O)Nc2nccs2)c1 (racemic)	–	–
